# Measurements: ChEMBL document CHEMBL4261537, “Synthesis and pharmacological evaluation of multi-functional homoisoflavonoid derivatives as potent inhibitors of monoamine oxidase B and cholinesterase for the treatment of Alzheimer's disease” (Medchemcomm, 2017)
# Experiments:
# [1] = Selectivity index, ratio of IC50 for equine serum BuChE to IC50 for electric eel AChE
# Acetylcholinesterase [2] = target: T1, Acetylcholinesterase (Electrophorus electricus, UniProt O42275); assay: Inhibition of electric eel AChE using acetylthiocholine iodide as substrate preincubated for 5 mins followed by substrate addition measured at 1 to 3 mins time interval by Ellman's method
# Cholinesterase [3] = target: T2, Cholinesterase (Homo sapiens, UniProt P06276); assay: Inhibition of human serum BuChE at 100 uM using S-butyrylthiocholine iodide as substrate preincubated for 5 mins followed by substrate addition measured at 1 to 3 mins time interval by Ellman's method
# Outline: (§1)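 Ellman assay: compound diluted in 50 mM Tris-HCl pH 8.0 with 0.1 M NaCl, 0.02 M MgCl2 (DMSO 1%). Preincubated 5 min at 37°C with 1.5 mM DTNB and BuChE (0.12 U/mL in Tris with 0.1% BSA); 15 mM S-butyrylthiocholine iodide added; absorbance at 405 nm read at 0, 1, 2, 3 min.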
# Homo sapiens [4] = species: Homo sapiens; assay: Selectivity index, ratio of IC50 for human serum BuChE to IC50 for human erythrocytes AChE
# Acetylcholinesterase [5] = target: Acetylcholinesterase (Homo sapiens, UniProt P22303); assay: Inhibition of human erythrocytes AChE using acetylthiocholine iodide as substrate preincubated for 5 mins followed by substrate addition measured at 1 to 3 mins time interval by Ellman's method
# [6] = target: T3, Amine oxidase [flavin-containing] B (Homo sapiens, UniProt P27338); assay: Inhibition of recombinant human MAO-B assessed as reduction in H2O2 production using p-tyramine as substrate preincubated for 15 mins followed by substrate addition by Amplex red reagent based fluorescence assay
# T3 sequence (P27338 whole entry): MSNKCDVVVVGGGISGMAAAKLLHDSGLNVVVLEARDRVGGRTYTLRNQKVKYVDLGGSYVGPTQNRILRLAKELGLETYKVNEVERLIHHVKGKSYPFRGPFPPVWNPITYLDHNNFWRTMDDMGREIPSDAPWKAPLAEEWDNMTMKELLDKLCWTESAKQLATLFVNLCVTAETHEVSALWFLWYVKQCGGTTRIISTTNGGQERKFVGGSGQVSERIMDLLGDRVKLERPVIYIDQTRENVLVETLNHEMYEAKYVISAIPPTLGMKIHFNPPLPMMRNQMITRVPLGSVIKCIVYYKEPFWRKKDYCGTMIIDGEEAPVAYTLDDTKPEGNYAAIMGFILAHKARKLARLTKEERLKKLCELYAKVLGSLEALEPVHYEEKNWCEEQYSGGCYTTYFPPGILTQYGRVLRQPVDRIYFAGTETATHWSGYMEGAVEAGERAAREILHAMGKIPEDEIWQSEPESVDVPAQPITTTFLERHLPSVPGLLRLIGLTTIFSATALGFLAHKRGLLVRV
# Outline: (§2)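 Human MAO-A or MAO-B, each set to the same control reaction velocity. Preincubated with compound 15 min at 37°C in the dark, in sodium phosphate buffer with DMSO. Then 200 μM Amplex Red (final) added with 1 U/mL HRP and 1 mM p-tyramine. Run in triplicate, mean ± SD.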
# [7] = target: T4, Amine oxidase [flavin-containing] A (Homo sapiens, UniProt P21397); assay: Inhibition of recombinant human MAO-A assessed as reduction in H2O2 production at 100 uM using p-tyramine as substrate preincubated for 15 mins followed by substrate addition by Amplex red reagent based fluorescence assay
# T4 sequence (P21397 whole entry): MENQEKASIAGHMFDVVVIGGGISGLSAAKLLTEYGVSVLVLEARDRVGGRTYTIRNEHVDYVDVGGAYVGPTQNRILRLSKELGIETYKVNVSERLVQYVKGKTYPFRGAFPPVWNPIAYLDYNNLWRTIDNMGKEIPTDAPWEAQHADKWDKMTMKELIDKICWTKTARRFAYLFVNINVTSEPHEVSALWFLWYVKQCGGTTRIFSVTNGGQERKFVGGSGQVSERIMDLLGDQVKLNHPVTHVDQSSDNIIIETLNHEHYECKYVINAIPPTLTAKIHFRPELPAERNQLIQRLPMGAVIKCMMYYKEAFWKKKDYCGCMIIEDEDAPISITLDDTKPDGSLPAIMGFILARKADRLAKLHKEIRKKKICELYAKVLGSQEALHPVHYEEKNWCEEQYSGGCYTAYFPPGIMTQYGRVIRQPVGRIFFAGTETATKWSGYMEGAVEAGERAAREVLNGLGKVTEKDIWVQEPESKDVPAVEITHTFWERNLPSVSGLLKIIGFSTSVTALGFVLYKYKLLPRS
# Outline: as §2, with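 “p-tyramine. Resorufin fluorescence read at 37°C (ex 545/em 590 nm), background from enzyme-free wells subtracted.” for “p-tyramine.”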
# Cholinesterase [8] = target: T5, Cholinesterase (Equus caballus, UniProt P81908); assay: Inhibition of equine serum BuChE at 100 uM using S-butyrylthiocholine iodide as substrate preincubated for 5 mins followed by substrate addition measured at 1 to 3 mins time interval by Ellman's method; conditions: horse; outline: as §1
# Homo sapiens [9] = species: Homo sapiens; assay: Selectivity index, ratio of IC50 for recombinant human MAO-A to IC50 for recombinant human MAO-B
# [10] = target: T3, Amine oxidase [flavin-containing] B; assay: Reversible inhibition of recombinant human MAO-B at 0.003 uM using p-tyramine as substrate preincubated for 15 to 60 mins followed by substrate addition and compound dilution to IC50 by Amplex red reagent based fluorescence assay
# Mus musculus [11] = assay: Acute toxicity in Kunming mouse assessed as change in body weight up to 2000 mg/kg, po administered as single dose up to 2 weeks; format: organism-based; conditions: in vivo, 336 h
# [12] = target: T4, Amine oxidase [flavin-containing] A; assay: Inhibition of recombinant human MAO-A assessed as reduction in H2O2 production using p-tyramine as substrate preincubated for 15 mins followed by substrate addition by Amplex red reagent based fluorescence assay
# [13] = target: T3, Amine oxidase [flavin-containing] B; assay: Time-dependent inhibition of recombinant human MAO-B at 0.003 uM using p-tyramine as substrate preincubated for 15 to 60 mins followed by substrate addition and compound dilution to IC50 by Amplex red reagent based fluorescence assay
# Cholinesterase [14] = target: T2, Cholinesterase; assay: Inhibition of human serum BuChE using S-butyrylthiocholine iodide as substrate preincubated for 5 mins followed by substrate addition measured at 1 to 3 mins time interval by Ellman's method; format: ADME
# Mus musculus [15] = assay: Acute toxicity in Kunming mouse assessed as damage to liver up to 2000 mg/kg, po administered as single dose measured after 14 days; format: organism-based; conditions: in vivo, 336 h
# Outline: (§3)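 Male Kunming mice given one oral dose (0, 677, 1333, 2000 mg/kg) in 0.5% CMC-Na after a 12 h fast; after 14 days of observation, animals sacrificed and liver, heart and kidneys visually examined for damage.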
# [16] = Effective permeability of the compound at 0.1 mg/ml after 16 hrs by PAMPA; format: ADME; conditions: read-out: Peff
# Outline: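 Porcine brain lipid in dodecane (20 mg/mL) coated on PVDF filter. Compound stock 5 mg/mL in DMSO, diluted 50-fold into PBS/EtOH (70:30) to 0.1 mg/mL in donor wells; acceptor holds PBS/EtOH (70:30). Incubated 16 h at 25°C. UV plate read at five wavelengths, four wells, at least three runs. Pe derived from acceptor absorbance versus theoretical equilibrium absorbance.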
# Mus musculus [17] = assay: Acute toxicity in Kunming mouse assessed as damage to kidney up to 2000 mg/kg, po administered as single dose measured after 14 days; format: organism-based; conditions: in vivo, 336 h; outline: as §3
# Mus musculus [18] = assay: Acute toxicity in Kunming mouse assessed as damage to heart up to 2000 mg/kg, po administered as single dose measured after 14 days; format: organism-based; conditions: in vivo, 336 h; outline: as §3
# Mus musculus [19] = assay: Acute toxicity in Kunming mouse assessed as fatality up to 2000 mg/kg, po administered as single dose up to 2 weeks; format: organism-based; conditions: in vivo, 336 h
# Outline: (§4)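 Male Kunming mice (18-22g), acclimatised 4 days, fasted 12 h; single oral dose of 677, 1333 or 2000 mg/kg suspended in 0.5% CMC-Na (0.4 ml per mouse), vehicle group 0 mg/kg; 20 mice in 4 groups. Watched continuously for 4 h for abnormal behaviour and deaths, then intermittently to 24 h; observation over 14 days.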
# Acetylcholinesterase [20] = target: T1, Acetylcholinesterase; assay: Mixed-type inhibition of electric eel AChE using varying levels of acetylthiocholine iodide as substrate measured at 1 to 3 mins time interval by Lineweaver-Burk plot analysis
# Outline: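 Electric eel AChE assayed by Ellman's method at […] substrate 0.05-0.25 mM, without inhibitor and with inhibitor at 0.5, 1.0 or 2.0 μM; activity read at 0, 1, 2, 3 min. Lineweaver–Burk plots built; their slopes plotted against inhibitor concentration, Ki taken as the negative x-axis intercept.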
# Mus musculus [21] = assay: Acute toxicity in Kunming mouse assessed as change in mental behavior up to 2000 mg/kg, po administered as single dose up to 2 weeks; format: organism-based; conditions: in vivo, 336 h; outline: as §4
# [22] = target: T3, Amine oxidase [flavin-containing] B; assay: Non-competitive inhibition of recombinant human MAO-B assessed as reduction in H2O2 production at 0.015 to 0.06 uM using p-tyramine as substrate preincubated for 15 mins followed by substrate addition by Lineweaver-Burk plot analysis
# Cholinesterase [23] = target: T5, Cholinesterase; assay: Inhibition of equine serum BuChE using S-butyrylthiocholine iodide as substrate preincubated for 5 mins followed by substrate addition measured at 1 to 3 mins time interval by Ellman's method; format: ADME
# [24] = target: T3, Amine oxidase [flavin-containing] B; assay: Inhibition of recombinant human MAO-B assessed as reduction in H2O2 production at 100 uM using p-tyramine as substrate preincubated for 15 mins followed by substrate addition by Amplex red reagent based fluorescence assay
# Outline: as §2, with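 “p-tyramine. Resorufin fluorescence read at 37°C (ex 545/em 590 nm), background from enzyme-free wells subtracted.” for “p-tyramine.”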
# T5 sequence (P81908 whole entry): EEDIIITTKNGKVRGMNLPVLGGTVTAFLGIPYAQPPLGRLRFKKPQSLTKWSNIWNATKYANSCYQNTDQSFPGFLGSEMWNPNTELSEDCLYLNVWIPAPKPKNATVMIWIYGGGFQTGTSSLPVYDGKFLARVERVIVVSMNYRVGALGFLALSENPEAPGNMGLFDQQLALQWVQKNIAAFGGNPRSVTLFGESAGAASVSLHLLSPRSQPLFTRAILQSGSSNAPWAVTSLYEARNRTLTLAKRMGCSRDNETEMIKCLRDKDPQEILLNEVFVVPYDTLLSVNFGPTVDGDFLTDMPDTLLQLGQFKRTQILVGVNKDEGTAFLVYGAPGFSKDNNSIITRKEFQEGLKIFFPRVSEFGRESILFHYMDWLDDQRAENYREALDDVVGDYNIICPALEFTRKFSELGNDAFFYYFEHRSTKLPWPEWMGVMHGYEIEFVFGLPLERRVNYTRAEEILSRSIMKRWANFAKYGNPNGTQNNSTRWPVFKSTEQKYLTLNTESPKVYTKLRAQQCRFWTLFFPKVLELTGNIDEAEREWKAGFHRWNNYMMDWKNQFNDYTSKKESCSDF
# T1 sequence (O42275 whole entry): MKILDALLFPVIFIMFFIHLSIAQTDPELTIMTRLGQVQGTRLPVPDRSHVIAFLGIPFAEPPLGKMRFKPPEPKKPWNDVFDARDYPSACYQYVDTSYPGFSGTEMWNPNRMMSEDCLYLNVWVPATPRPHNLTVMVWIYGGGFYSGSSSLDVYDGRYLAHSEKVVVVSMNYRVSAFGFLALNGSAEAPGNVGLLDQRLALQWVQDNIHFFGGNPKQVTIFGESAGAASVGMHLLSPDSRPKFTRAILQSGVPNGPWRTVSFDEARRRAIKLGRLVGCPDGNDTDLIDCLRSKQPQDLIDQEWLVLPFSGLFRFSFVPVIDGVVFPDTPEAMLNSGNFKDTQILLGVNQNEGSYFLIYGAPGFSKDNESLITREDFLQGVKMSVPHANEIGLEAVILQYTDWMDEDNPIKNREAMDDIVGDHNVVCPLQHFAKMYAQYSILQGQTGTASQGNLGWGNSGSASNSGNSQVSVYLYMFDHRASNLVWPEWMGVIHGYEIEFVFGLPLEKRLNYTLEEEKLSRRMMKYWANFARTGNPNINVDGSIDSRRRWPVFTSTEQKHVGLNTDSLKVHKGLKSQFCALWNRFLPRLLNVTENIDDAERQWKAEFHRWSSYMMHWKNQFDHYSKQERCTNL
# Chain of Acetylcholinesterase (Homo sapiens, UniProt P22303) (P22303 whole entry): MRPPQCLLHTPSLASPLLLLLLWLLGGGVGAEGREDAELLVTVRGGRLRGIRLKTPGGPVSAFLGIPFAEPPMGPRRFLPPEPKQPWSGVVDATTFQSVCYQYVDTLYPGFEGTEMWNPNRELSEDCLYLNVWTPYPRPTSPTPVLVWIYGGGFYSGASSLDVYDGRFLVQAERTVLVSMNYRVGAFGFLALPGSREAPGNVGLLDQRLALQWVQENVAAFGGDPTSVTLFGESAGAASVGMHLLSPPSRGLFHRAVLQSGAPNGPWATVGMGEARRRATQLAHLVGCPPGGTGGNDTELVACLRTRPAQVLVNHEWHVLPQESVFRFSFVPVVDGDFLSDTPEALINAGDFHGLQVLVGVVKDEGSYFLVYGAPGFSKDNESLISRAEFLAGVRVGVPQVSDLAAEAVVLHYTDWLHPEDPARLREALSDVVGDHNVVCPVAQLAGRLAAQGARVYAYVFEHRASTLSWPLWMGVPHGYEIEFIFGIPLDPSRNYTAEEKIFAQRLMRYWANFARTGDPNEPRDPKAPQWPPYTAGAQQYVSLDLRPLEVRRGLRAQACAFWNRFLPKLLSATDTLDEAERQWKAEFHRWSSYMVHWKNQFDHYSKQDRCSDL
# T2 sequence (P06276 whole entry): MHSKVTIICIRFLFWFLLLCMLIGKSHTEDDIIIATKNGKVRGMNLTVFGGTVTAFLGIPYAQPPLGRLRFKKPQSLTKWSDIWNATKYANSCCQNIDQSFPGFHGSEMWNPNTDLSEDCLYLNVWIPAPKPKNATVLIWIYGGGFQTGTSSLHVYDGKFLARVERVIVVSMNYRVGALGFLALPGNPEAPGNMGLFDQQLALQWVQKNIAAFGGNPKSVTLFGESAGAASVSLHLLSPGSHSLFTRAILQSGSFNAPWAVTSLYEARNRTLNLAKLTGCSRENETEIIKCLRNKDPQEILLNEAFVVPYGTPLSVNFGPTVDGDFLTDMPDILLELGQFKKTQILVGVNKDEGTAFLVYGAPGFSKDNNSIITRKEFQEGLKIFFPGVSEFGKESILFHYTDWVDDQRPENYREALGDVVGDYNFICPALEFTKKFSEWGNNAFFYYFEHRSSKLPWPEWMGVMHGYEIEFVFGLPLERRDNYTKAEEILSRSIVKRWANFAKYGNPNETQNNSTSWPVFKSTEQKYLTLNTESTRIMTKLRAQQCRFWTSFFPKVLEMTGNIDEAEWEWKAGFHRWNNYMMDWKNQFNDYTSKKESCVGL
Compound,Ratio IC50 [1],IC50 (Acetylcholinesterase [2]) [µM],Ratio IC50 (Homo sapiens [4]),IC50 (Acetylcholinesterase [5]) [µM],IC50 [6] [µM],inhibition (INH) [7],Ratio IC50 (Homo sapiens [9]),IC50 (Cholinesterase [23]) [µM],further results
O=C1/C(=C/c2ccc(O)cc2)COc2ccccc21,> 2.25,44.4,1.01,99.9,0.242,Not Active,> 413,–,inhibition (INH) (Cholinesterase [3]): Not Active; inhibition (INH) (Cholinesterase [8]): Not Active
CN(C)CCOc1ccc(/C=C2\COc3ccccc3C2=O)cc1,32.3,0.89,14.2,0.657,0.0372,–,1024,28.7,"inhibition (INH) [10]: Active; Activity (Mus musculus [11]): Non-Toxic; IC50 [12]: 38.1 µM; TDI [13]: Not Active; IC50 (Cholinesterase [14]): 9.31 µM; Activity (Mus musculus [15]): Non-Toxic; Papp at 16 h, 0.1 mg/ml [16]: 10.6 ×10⁻⁶ cm/s; Activity (Mus musculus [17]): Non-Toxic; Activity (Mus musculus [18]): Non-Toxic; Activity (Mus musculus [19]): Non-Toxic; Ki (Acetylcholinesterase [20]): 0.404 µM; Activity (Mus musculus [21]): Non-Toxic; Ki [22]: 0.551 µM"
CCN(CC)CCCOc1ccccc1/C=C1\COc2ccccc2C1=O,0.0892,54.8,–,–,–,Not Active,–,4.89,inhibition (INH) [24]: Not Active
